Tests used:
[1] = Lipophilicity, logD of compound in octanol/water at pH 7.4 by shake-flask method; type: physicochemical
Bcl-2-related protein A1 [2] = target: T1, Bcl-2-related protein A1 (Homo sapiens, UniProt Q16548); assay: Inhibition of N-terminal His6-tagged recombinant human Bfl-1 (1 to 151 residues) expressed in Escherichia coli BL21-Gold (DE3) using HyLite Fluor 647-labeled BIM peptide as substrate incubated for 120 mins by TR-FRET assay
T1 sequence (Q16548 whole entry): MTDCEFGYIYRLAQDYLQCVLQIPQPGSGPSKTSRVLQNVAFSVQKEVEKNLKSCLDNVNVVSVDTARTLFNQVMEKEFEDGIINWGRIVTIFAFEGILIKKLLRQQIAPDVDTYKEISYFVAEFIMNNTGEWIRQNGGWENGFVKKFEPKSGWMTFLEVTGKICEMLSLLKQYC
Summary of the method: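 Bfl-1 binding read as displacement of a labeled BIM peptide probe in a TR-FRET assay, reported as IC50 in μM.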

Bcl-2-like protein 1 = Bcl-2-like protein 1 (Homo sapiens, UniProt Q07817); assay: Inhibition of Bcl-xl (unknown origin) incubated for 120 mins by TR-FRET assay
[3] = target: Apoptosis regulator Bcl-2 (Homo sapiens, UniProt P10415); assay: Inhibition of Bcl-2 (unknown origin) incubated for 120 mins by TR-FRET assay
[4] = target: Induced myeloid leukemia cell differentiation protein Mcl-1 (Homo sapiens, UniProt Q07820); assay: Inhibition of Mcl-1 (unknown origin) incubated for 120 mins by TR-FRET assay
Bcl-2-related protein A1 [5] = target: T1, Bcl-2-related protein A1; assay: Binding affinity of N-terminal His6-tagged recombinant human Bfl-1 (1 to 151 residues) expressed in Escherichia coli BL21-Gold (DE3) assessed as inhibition constant by MS analysis

Apoptosis regulator Bcl-2, sequence (P10415 whole entry): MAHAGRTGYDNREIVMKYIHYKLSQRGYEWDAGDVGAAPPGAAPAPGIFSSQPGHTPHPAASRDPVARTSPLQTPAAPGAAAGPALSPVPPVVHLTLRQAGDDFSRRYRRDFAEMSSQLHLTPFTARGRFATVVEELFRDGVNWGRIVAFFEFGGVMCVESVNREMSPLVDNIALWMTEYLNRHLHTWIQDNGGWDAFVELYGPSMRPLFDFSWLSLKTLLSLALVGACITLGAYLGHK
Induced myeloid leukemia cell differentiation protein Mcl-1, sequence (Q07820 whole entry, the tested form may be a part): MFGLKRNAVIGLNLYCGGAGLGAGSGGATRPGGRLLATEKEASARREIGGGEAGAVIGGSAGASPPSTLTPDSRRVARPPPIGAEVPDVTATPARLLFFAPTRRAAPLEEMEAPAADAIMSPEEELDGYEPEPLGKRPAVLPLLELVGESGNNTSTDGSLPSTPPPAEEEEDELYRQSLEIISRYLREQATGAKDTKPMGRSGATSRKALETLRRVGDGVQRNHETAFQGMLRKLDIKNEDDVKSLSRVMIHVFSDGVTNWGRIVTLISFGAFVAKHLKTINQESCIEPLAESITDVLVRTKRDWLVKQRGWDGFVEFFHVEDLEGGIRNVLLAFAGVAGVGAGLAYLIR
Bcl-2-like protein 1, sequence (Q07817 whole entry): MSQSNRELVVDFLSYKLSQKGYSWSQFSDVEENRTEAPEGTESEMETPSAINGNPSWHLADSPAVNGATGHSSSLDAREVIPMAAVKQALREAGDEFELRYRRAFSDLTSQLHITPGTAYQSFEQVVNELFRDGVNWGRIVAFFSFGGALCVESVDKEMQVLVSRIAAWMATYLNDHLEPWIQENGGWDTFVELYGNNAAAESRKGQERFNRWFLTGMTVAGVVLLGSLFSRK

SMILES	logD [1]	IC50 (Bcl-2-related protein A1 [2])	IC50 (Bcl-2-like protein 1)	IC50 [3]	IC50 [4]	Ki (Bcl-2-related protein A1 [5])
CP(C)(=O)c1ccccc1/C=C(\C#N)C(=O)NCCc1ccc(Cl)c(Cl)c1	1.9	27 µM				
CN(C)C(=O)[C@@H](Cc1ccc(C(F)(F)F)cc1)NC(=O)/C(C#N)=C/c1ccccc1P(C)(C)=O	2.1	> 100 µM				
CN(C)C(=O)[C@H](Cc1ccc(C(F)(F)F)cc1)NC(=O)/C(C#N)=C/c1ccccc1P(C)(C)=O	2	29 µM	> 100 µM	> 100 µM	> 100 µM	5.4 µM
CP(C)(=O)c1ccccc1/C=C(\C#N)C(=O)NCCc1ccc(Cl)cc1	2.3	54 µM				
CN(C)C(=O)[C@H](Cc1ccc(C(F)(F)F)cc1)NC(=O)/C(C#N)=C/c1ccccc1S(C)(=O)=O	2.6	> 100 µM				
CP(C)(=O)c1ccccc1/C=C(\C#N)C(=O)NCCc1ccccc1	1.7	> 100 µM				
CN(C)C(=O)c1ccccc1/C=C(\C#N)C(=O)NC(Cc1ccc(C(F)(F)F)cc1)C(=O)N(C)C (racemic)	2.2	> 100 µM				
CN(C)C(=O)[C@H](Cc1ccc(C(F)(F)F)cc1)NC(=O)/C(C#N)=C/c1ccc(P(C)(C)=O)cc1	2.1	> 100 µM				
CP(C)(=O)c1ccccc1/C=C(\C#N)C(=O)NCC1(c2ccc(C(F)(F)F)cc2)CC1	3	4.3 µM				

The next lines start with the values.

logD [1]	IC50 (Bcl-2-related protein A1 [2])	IC50 (Bcl-2-like protein 1)	IC50 [3]	IC50 [4]	Ki (Bcl-2-related protein A1 [5])	SMILES
2	50 µM					CP(C)(=O)c1ccccc1/C=C(\C#N)C(=O)NCC1(c2ccccc2)CC1
3.2	> 100 µM					CN(C)C(=O)C(Cc1ccc(C(F)(F)F)cc1)NC(=O)/C(C#N)=C/c1ccccc1S(=O)(=O)N(C)C (racemic)
2.2	> 100 µM					CN(C)C(=O)[C@H](Cc1ccc(C(F)(F)F)cc1)NC(=O)/C(C#N)=C/c1cccc(P(C)(C)=O)c1
3.9	> 100 µM					CN(C)C(=O)[C@H](Cc1ccc(C(F)(F)F)cc1)NC(=O)/C(C#N)=C/c1ccccc1
2.7	23 µM					CP(C)(=O)c1ccccc1/C=C(\C#N)C(=O)NCCc1ccc(C(F)(F)F)cc1
